In ChEMBL document CHEMBL3108713, “Identification of ML251, a Potent Inhibitor of T. brucei and T. cruzi Phosphofructokinase” (ACS Med Chem Lett, 2014):
Values after ≈ are worked out from the molar mass of the structure shown.

Columns and labels:
[1] = target: T1, ATP-dependent 6-phosphofructokinase (Trypanosoma brucei, UniProt O15648); assay: Inhibition of Trypanosoma brucei PFK-mediated ADP production using ATP/fructose-6-phosphate as substrate by luciferase based luminescence assay
T1 sequence (O15648 whole entry): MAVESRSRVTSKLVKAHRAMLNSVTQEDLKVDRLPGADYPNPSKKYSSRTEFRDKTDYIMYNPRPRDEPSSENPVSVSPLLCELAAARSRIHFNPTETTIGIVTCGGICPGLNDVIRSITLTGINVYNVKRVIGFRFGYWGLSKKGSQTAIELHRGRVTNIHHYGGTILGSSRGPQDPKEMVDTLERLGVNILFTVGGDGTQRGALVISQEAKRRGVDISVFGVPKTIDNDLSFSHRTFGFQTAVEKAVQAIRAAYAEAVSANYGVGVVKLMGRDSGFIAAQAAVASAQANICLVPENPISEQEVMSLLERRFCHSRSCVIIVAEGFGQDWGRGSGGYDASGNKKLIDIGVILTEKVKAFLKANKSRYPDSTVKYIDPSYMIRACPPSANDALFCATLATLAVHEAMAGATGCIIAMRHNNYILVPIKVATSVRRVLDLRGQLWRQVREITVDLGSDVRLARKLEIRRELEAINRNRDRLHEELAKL
How it was run: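 Recombinant enzyme; ADP formed by PFK detected with modified luciferase (ADP-Glo) luminescent end-point in 1536-well format.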

[2] = target: T2, ATP-dependent 6-phosphofructokinase (Trypanosoma brucei) (UniProt O15648); assay: Inhibition of Trypanosoma brucei PFK-mediated ADP production using ATP/fructose-6-phosphate as substrate at 57 uM by luciferase based luminescence assay
T2 sequence (whole entry): T1 sequence (O15648 whole entry)
How it was run: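 Recombinant T. brucei PFK; ADP formed by the enzyme is converted to a luminescent signal by a modified luciferase ADP-Glo detection, read at end point.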

[3] = target: T3, ATP-dependent 6-phosphofructokinase (Trypanosoma cruzi) (UniProt Q4E657); assay: Inhibition of Trypanosoma cruzi PFK at 57 uM
T3 sequence (whole entry): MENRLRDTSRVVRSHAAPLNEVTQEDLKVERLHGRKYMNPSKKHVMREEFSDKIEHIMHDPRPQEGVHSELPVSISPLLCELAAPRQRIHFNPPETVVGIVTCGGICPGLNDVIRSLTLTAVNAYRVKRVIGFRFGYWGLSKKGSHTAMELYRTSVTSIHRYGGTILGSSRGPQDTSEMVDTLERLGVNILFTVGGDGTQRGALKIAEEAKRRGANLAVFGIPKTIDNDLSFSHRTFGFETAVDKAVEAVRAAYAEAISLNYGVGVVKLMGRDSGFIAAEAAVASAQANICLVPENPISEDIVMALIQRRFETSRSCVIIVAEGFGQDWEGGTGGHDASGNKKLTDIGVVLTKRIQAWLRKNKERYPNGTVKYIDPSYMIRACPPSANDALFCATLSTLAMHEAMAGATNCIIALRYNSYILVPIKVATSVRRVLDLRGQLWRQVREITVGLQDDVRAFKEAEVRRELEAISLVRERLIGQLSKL
How it was run: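 PFK activity is measured by coupling ADP production to ADP-Glo luciferase luminescence at end point. Percent inhibition is recorded at 57 μM, the highest concentration of the dose series, with at least 3 separate experiments averaged.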

[4] = target: T4, ATP-dependent 6-phosphofructokinase (Trypanosoma cruzi, UniProt Q4E657); assay: Inhibition of Trypanosoma cruzi PFK
T4 sequence (Q4E657 whole entry): T3 sequence (whole entry)

[5] = Cytotoxicity against human MRC5 cells assessed as intracellular ATP content after 72 hrs by Cell titer-Glo luminiscent assay; type: cell-based
[6] = tested on: Trypanosoma brucei brucei; assay: Antitrypanosomal activity against Trypanosoma brucei brucei Lister 427 assessed as cell viability after 72 hrs by alamar blue assay; type: functional
[7] = Half life in rat liver microsomes; type: ADME
[8] = Aqueous kinetic solubility of the compound; type: physicochemical; conditions: buffer; read-out: Kinetic_solubility
[9] = Half life in mouse liver microsomes; type: ADME, Microsome

| SMILES | IC50 [1] [µM] | inhibition [2] [%] | inhibition [3] [%] | IC50 [4] [µM] | EC50 ([6]; Lister 427, 72 h, read-out: ED50 (the source's name)) [µM] | half-life [7] [min] | solubility kinetic [8] [µg/mL] | half-life [9] [h] | CC50 at 72 h [5] [µM] | Activity [6] |
| --- | --- | --- | --- | --- | --- | --- | --- | --- | --- | --- |
| Cc1cc(NS(=O)(=O)c2ccc(N(C)C(=O)Cc3ccc(Cl)c(Cl)c3)cc2)no1 | 6.51 | > 80 | > 80 | 1.3 | – | – | – | – | – | – |
| COc1ccc(CC(=O)Nc2ccc(S(=O)(=O)Nc3cc(C)on3)cc2)cc1OC | > 57 | – | – | > 57 | – | – | – | – | – | – |
| O=C(Cc1ccc(Cl)c(Cl)c1)Nc1ccc(S(=O)(=O)Nc2ccccc2)cc1 | 16.3 | > 80 | > 80 | 16.3 | – | – | – | – | – | – |
| Cc1cc(NS(=O)(=O)c2ccc(NC(=O)Cc3ccccc3)cc2)no1 | 36.6 | > 80 | > 80 | 20.6 | – | – | – | – | – | – |
| Cc1cc(NS(=O)(=O)c2ccc(NC(=O)CCc3ccc(Cl)c(Cl)c3)cc2)no1 | 5.17 | > 80 | > 80 | 6.51 | – | – | – | – | – | – |
| Cc1cc(NC(=O)c2ccc(NC(=O)Cc3ccc(Cl)c(Cl)c3)cc2)no1 | > 57 | – | – | > 57 | – | – | – | – | – | – |
| COc1ccc(CC(=O)Nc2ccc(S(=O)(=O)Nc3cc(C)on3)cc2)cc1C | > 57 | – | > 80 | 20.6 | – | – | – | – | – | – |
| Cc1cc(NS(=O)(=O)c2ccc(NC(=O)Cc3ccc(C)c(C)c3)cc2)no1 | 18.3 | > 80 | > 80 | 6.5 | – | – | – | – | – | – |
| Cc1cc(NS(=O)(=O)c2ccc(NC(=O)Cc3ccc4ccccc4c3)cc2)no1 | 6.51 | > 80 | > 80 | 1.83 | – | – | – | – | – | – |
| Cc1cc(NS(=O)(=O)c2ccc(NC(=O)Cc3cccc(Cl)c3)cc2)no1 | 7.3 | > 80 | > 80 | 2.59 | – | – | – | – | – | – |
| Cc1cc(NS(=O)(=O)c2ccc(NC(=O)C(C)(C)c3ccc(Cl)c(Cl)c3)cc2)no1 | 36.6 | > 80 | > 80 | 36.5 | – | – | – | – | – | – |
| CCOC(=O)c1cccc(NS(=O)(=O)c2ccc(NC(=O)Cc3ccc(Cl)c(Cl)c3)cc2)c1 | > 57 | – | – | > 57 | – | – | – | – | – | – |
| Cc1cc(NS(=O)(=O)c2ccc(NC(=O)c3ccc(Cl)c(Cl)c3)cc2)no1 | 14.6 | > 80 | > 80 | 20.6 | – | – | – | – | – | – |
| Cc1cc(NS(=O)(=O)c2ccc(NC(=O)Cc3ccc(C)c(F)c3)cc2)no1 | 5.8 | > 80 | > 80 | 4.6 | – | – | – | – | – | – |
| Cc1cc(NS(=O)(=O)C2CCN(C(=O)Cc3ccc(Cl)c(Cl)c3)CC2)no1 | 33 | > 80 | > 80 | 13 | – | – | – | – | – | – |
| Cc1cc(NC(=O)c2csc(NC(=O)Cc3ccc(Cl)c(Cl)c3)n2)no1 | > 57 | – | – | > 57 | – | – | – | – | – | – |
| Cc1cc(NS(=O)(=O)CCNC(=O)Cc2ccc(Cl)c(Cl)c2)no1 | 32.6 | > 80 | > 80 | 16.3 | – | – | – | – | – | – |
| Cc1cc(NS(=O)(=O)c2ccc(NCCc3ccc(Cl)c(Cl)c3)cc2)no1 | 6 | > 80 | > 80 | 16.3 | – | – | – | – | – | – |
| CN(C)c1cccc(NS(=O)(=O)c2ccc(NC(=O)Cc3ccc(Cl)c(Cl)c3)cc2)c1 | 5.8 | > 80 | > 80 | 11.6 | – | – | – | – | – | – |
| Cc1cc(NS(=O)(=O)c2cccc(NC(=O)Cc3ccc(Cl)c(Cl)c3)c2)no1 | 16.3 | > 80 | > 80 | 16.3 | – | – | – | – | – | – |
| Cc1cc(NS(=O)(=O)c2ccc(NS(=O)(=O)Cc3ccc(Cl)c(Cl)c3)cc2)no1 | 37 | > 80 | – | > 57 | – | – | – | – | – | – |

Second part, led by results:

| IC50 [1] [µM] | inhibition [2] [%] | inhibition [3] [%] | IC50 [4] [µM] | EC50 ([6]; Lister 427, 72 h, read-out: ED50 (the source's name)) [µM] | half-life [7] [min] | solubility kinetic [8] [µg/mL] | half-life [9] [h] | SMILES | CC50 at 72 h [5] [µM] | Activity [6] |
| --- | --- | --- | --- | --- | --- | --- | --- | --- | --- | --- |
| 3 | – | – | – | – | – | – | – | Cc1ccc(C(=O)Nc2ccc(S(=O)(=O)O)c3cc(S(=O)(=O)O)cc(S(=O)(=O)O)c23)cc1NC(=O)c1cccc(NC(=O)Nc2cccc(C(=O)Nc3cc(C(=O)Nc4ccc(S(=O)(=O)O)c5cc(S(=O)(=O)O)cc(S(=O)(=O)O)c45)ccc3C)c2)c1 [SURAMIN] | – | – |
| 5.16 | > 80 | > 80 | 2.91 | – | – | – | – | Cc1cc(NS(=O)(=O)c2ccc(C(=O)NCc3ccc(Cl)c(Cl)c3)cc2)no1 | – | – |
| 2.91 | > 80 | > 80 | 2.06 | – | – | – | – | Cc1cc(N(C)S(=O)(=O)c2ccc(NC(=O)Cc3ccc(Cl)c(Cl)c3)cc2)no1 | – | – |
| 0.82 | > 80 | > 80 | 0.73 | – | – | – | – | O=C(Cc1ccc(Cl)c(Cl)c1)Nc1ccc(S(=O)(=O)Nc2cncnc2)cc1 | – | – |
| 0.26 | > 80 | > 80 | 0.58 | – | – | – | – | O=C(Cc1ccc(Cl)c(Cl)c1)Nc1ccc(S(=O)(=O)Nc2cccc(C(=O)O)c2)cc1 | – | – |
| 4.61 | > 80 | > 80 | 14.6 | – | – | – | – | Cc1cc(NS(=O)(=O)c2ccc(NC(=O)Cc3ccc(Cl)cc3Cl)cc2)no1 | – | – |
| 0.68 | > 80 | > 80 | 0.92 | – | – | – | – | Cc1cc(NS(=O)(=O)c2ccc(NC(=O)Cc3ccc(Cl)c(C(F)(F)F)c3)cc2)no1 | – | – |
| 0.65 | > 80 | > 80 | 0.46 | – | – | – | – | O=C(Cc1ccc(Cl)c(Cl)c1)Nc1ccc(S(=O)(=O)O)cc1 | – | – |
| 1.46 | > 80 | > 80 | 1.63 | – | – | – | – | O=C(Cc1ccc(Cl)c(Cl)c1)Nc1ccc(S(=O)(=O)Nc2cccc(O)c2)cc1 | – | – |
| 0.7 | > 80 | > 80 | 0.65 | – | – | – | – | Cc1cc(NS(=O)(=O)c2ccc(NC(=O)Cc3ccc(Cl)c(F)c3)cc2)no1 | – | – |
| 0.73 | > 80 | > 80 | 0.46 | – | – | – | – | Cc1cc(NS(=O)(=O)c2ccc(NC(=O)Cc3ccc(F)c(Cl)c3)cc2)no1 | – | – |
| 2.31 | > 80 | > 80 | 1.16 | – | – | – | – | Cc1cc(NS(=O)(=O)c2ccc(NC(=O)Cc3ccc(Cl)c(Cl)c3)cc2)n(C)n1 | – | – |
| 0.024 | > 80 | > 80 | 0.12 | – | – | – | – | O=C(Cc1ccc(F)c(Cl)c1)Nc1ccc(S(=O)(=O)Nc2nccs2)cc1 | – | – |
| 0.41 | > 80 | > 80 | 0.23 | 26.8 | 9.7 | 23.3 (≈ 52.9 µM) | 6.8 | Cc1cc(NS(=O)(=O)c2ccc(NC(=O)Cc3ccc(Cl)c(Cl)c3)cc2)no1 | > 46 | Dose-dependent effect |
| 0.079 | > 80 | > 80 | 0.041 | – | – | – | – | O=C(Cc1ccc(Cl)c(Cl)c1)Nc1ccc(S(=O)(=O)Nc2nccs2)cc1 | – | – |
| 0.16 | > 80 | > 80 | 0.29 | – | – | – | – | O=C(Cc1ccc(Cl)c(Cl)c1)Nc1ccc(S(=O)(=O)Nc2ccc(C(=O)O)cc2)cc1 | – | – |
| 0.112 | > 80 | > 80 | 0.052 | – | – | – | – | O=C(Cc1ccc(Cl)c(Cl)c1)Nc1ccc(S(=O)(=O)Nc2nncs2)cc1 | – | – |
| 2.59 | > 80 | > 80 | 3.26 | – | – | – | – | Cc1cc(NS(=O)(=O)Cc2ccc(NC(=O)Cc3ccc(Cl)c(Cl)c3)cc2)no1 | – | – |
| 1.83 | > 80 | > 80 | 1.46 | – | – | – | – | Cc1cc(NS(=O)(=O)c2ccc(NC(=O)Cc3ccc(Cl)cc3)cc2)no1 | – | – |
| 0.52 | > 80 | > 80 | 0.73 | – | – | – | – | O=C(Cc1ccc(Cl)c(Cl)c1)Nc1ccc(S(=O)(=O)Nc2cc[nH]n2)cc1 | – | – |
